High-throughput results: PubChem BioAssay, Broad Institute
Most compounds without a hit are left out; they make up all but 3.7% or so of the library.
FGF22 binding: binders of human FGF22 protein, primary screen, FGF22 synaptogenesis inhibitor project, biophysical, thermal shift, single point | Fibroblast growth factor 22 (Homo sapiens), Q9HCT0 | recombinant FGF22 thermal shift, SYPRO orange fluorescence; percent of sucrose octasulfate shift, DMSO zero | activity (Tm shift, normalised), % at 9.99 µM | 1.5% of 340,000 active;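 active = mean Tm shift, scaled 0 neutral to 100 positive control, at about 1.3% or above, every replicate too, limit read from the data; inconclusive = no clear call, values can overlap the other calls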
F508del corr: F508del CFTR correction, initial screen, CFBE line, single point; activity (quench increase), % at 7.58 µM; AID 720511, 2013; 0.36% of 350,000 active; CFBE cells, YFP halide quenching; stimulated with forskolin plus potentiator P3; % fluorescence drop versus neutral controls;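 active = mean added fluorescence quench of at least 8% versus neutral control, with both replicates also reaching 8%; inconclusive = only one of the mean or replicate conditions met; inactive = mean below 8% and not both replicates reaching 8%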;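 also: cells transiently co-express mutant CFTR-F508del with the halide-sensitive YFP; corrector assay measuring rescue of mutant channel to the surface after 24 h compound exposure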
DENV2 CPE: inhibitors of DENV2 cytopathic effect, primary screen, cell-based, plate reader, single concentration. DENV2-infected cells, cytopathic effect rescue. CPE inhibition, % at 9.99 µM. 1.7% of 350,000 active. AID 651640, 2012; in the data active = CPE inhibition above about 20%, passing the limit was not always enough; inconclusive = no clear call, values can overlap the other calls; tested in BHK-21 cells;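 also: 0% = median of neutral control wells and 100% = median of positive control wells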
E-selectin induc: E-selectin induction in HUVECs, primary screen, imaging, HUVEC, immunofluorescence imaging, single point; P16581; normalized: neutral wells 0, TNF-alpha wells 100; activation, % at 7.58 µM; 0.37% of 260,000 active;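 active = mean E-selectin-positive cell signal at least 10% of the positive control, reached in at least 60% of replicates, without over 20% cell loss; inconclusive = no rule given, readout overlaps actives, possibly toxicity-flagged; inactive = the rest, including those meeting only one limit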
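Read-out: % PE-positive cells | Test system: HUVEC | Doses: One compound dose added by pin transfer | Buffer or medium: EGM-2 over gelatin coat | Signal: Immunofluorescence imaging | Benchmarks: TNF-alpha, DMSO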
ERAP1 inh: human ERAP1 aminopeptidase inhibitors, primary screen, biochemical, single point, plate reader; Endoplasmic reticulum aminopeptidase 1 (Homo sapiens), Q9NZ08; recombinant ERAP1, Leu-AMC fluorescence, 60 min; inhibition, % at 10.7 µM; 0.15% of 340,000 active; AID 652197, 2013;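 active = mean replicate inhibition of at least 30%, or all replicates individually reaching that 30% level; inactive = mean below 30% and not every replicate reaching it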;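 also: 0% = neutral control wells and 100% = L-leucinethiol positive control wells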
Target sequence (Q9NZ08 whole entry, looked up): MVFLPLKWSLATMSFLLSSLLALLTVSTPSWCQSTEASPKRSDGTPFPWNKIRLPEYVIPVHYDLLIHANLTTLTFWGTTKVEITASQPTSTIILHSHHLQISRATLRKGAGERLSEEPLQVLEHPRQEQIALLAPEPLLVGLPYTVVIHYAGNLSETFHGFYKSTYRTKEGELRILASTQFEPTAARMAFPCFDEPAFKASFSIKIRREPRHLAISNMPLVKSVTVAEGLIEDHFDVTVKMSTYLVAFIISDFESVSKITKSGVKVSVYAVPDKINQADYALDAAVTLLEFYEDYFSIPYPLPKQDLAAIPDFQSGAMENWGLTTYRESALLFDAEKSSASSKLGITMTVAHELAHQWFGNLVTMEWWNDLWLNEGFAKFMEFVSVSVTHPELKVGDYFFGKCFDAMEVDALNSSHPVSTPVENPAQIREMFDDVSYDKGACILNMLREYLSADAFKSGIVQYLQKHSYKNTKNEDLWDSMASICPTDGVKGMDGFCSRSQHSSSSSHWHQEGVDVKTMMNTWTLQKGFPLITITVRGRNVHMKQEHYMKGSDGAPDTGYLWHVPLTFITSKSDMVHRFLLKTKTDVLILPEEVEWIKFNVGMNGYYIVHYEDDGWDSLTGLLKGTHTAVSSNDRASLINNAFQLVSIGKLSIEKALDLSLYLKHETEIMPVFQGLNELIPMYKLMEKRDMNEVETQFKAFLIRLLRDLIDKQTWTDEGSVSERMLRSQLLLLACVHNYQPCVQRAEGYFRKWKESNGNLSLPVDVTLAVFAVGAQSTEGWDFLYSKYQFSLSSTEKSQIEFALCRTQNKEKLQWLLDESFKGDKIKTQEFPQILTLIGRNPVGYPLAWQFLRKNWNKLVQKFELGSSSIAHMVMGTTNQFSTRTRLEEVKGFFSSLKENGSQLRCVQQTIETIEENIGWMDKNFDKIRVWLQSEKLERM
Starred values were filed as active, the others as inactive; ? = inconclusive; nt = not tested or not shown.

SMILES	FGF22 binding	F508del corr	DENV2 CPE	E-selectin induc	ERAP1 inh
CO[C@H]1CN(C)C(=O)c2cc(NC(=O)C3CCC3)ccc2OC[C@@H](C)N(Cc2ccc(F)cc2)C[C@H]1C	0	1	12	0	-1
CN1CCN(S(=O)(=O)c2cccc(C(=O)N(C)CC(=O)Nc3ccc(F)c(F)c3F)c2)CC1	0	2	6	nt	99*
CC/C=C/C(=O)N1CC2(CC(c3cccc(NC(=O)COc4ccc(Cl)cc4)c3)=NO2)C[C@H]1C(N)=O (some centres not stated)	0	-1	22*	nt	-3
C[C@@H](NC(=O)C[C@H]1C[C@H]2c3cc(NC(=O)c4cccnc4)ccc3O[C@H]2[C@@H](CO)O1)c1ccccc1	0	2	0	0	3
O=C(Cc1cccnc1)N1[C@H](CO)[C@H]2c3ccccc3NC[C@H]21	0	-3	11	0	-3
COc1ccc(CN(C)C[C@@H]2OCCCC[C@@H](C)Oc3ccc(NC(=O)Nc4ccc(F)cc4)cc3C(=O)N([C@@H](C)CO)C[C@H]2C)cc1	0	1	-10	0	0
Cc1ccc(CC(=O)NCc2cccnc2)cc1	44*	0	-5	nt	-2
C=CCNC(=S)NC(=O)c1oc2ccccc2c1C	nt	3	6	49*	0
COC(=O)c1ccc2nc(NC(=O)C3CCCCC3)sc2c1	0	nt	3	nt	6
CCCC#Cc1ccc2c(c1)O[C@H](CN(C)Cc1ccncc1)[C@@H](C)CN([C@@H](C)CO)S2(=O)=O	-1	3	11	1	-1
C[C@@H]1CN([C@H](C)CO)C(=O)c2cc(NC(=O)Nc3cccc4ccccc34)ccc2O[C@@H](C)CCCCO[C@H]1CN(C)C(=O)C1CCCCC1	-1	0	8	0	-3
COc1ccc(S(=O)(=O)Nc2ccc3c(c2)C(=O)N([C@@H](C)CO)C[C@H](C)[C@@H](CN(C)S(=O)(=O)c2c(C)noc2C)OCCCC[C@H](C)O3)cc1	0	2	-11	nt	2
COCC1COS(=O)(=O)NC1(C)C (configuration not stated)	0	-3	20*	0	0
CCCCNCCCOc1ccc(C)cc1Br	44*	-1	13	nt	-1
CC(C)NC(=O)N1C[C@@H]2[C@H](c3ccccc31)[C@@H](CO)N2C(=O)c1ccccc1	0	0	29*	0	1
CCCNC(=O)N[C@H]1CC[C@@H](CCn2cc(-c3cccc(F)c3)nn2)O[C@H]1CO	0	4	56*	1	3
COc1ccc(COCCN2CCN(S(=O)(=O)c3ccc(C)cc3)CCC2=O)cc1	0	2	79*	0	nt
COCCNC(=S)N=Nc1c(O)[nH]c2c(C)cc(C)cc12	44*	2	6	0	1
C[C@H](CO)N1C[C@H](C)[C@H](CN(C)CC2CC2)Oc2c(cccc2N(C)C)C1=O	0	-4	44*	0	4
CCC1=NN2C(=N)/C(=C\c3cccn3-c3ccc(Cl)cc3)C(=O)N=C2S1	47*	2	-1	nt	5
CCC(=O)Nc1ccc2c(c1)OC[C@H](C)N(C(=O)CC)C[C@@H](C)[C@@H](OC)CN(C)C2=O	nt	-1	nt	0	nt
C/C=C/c1ccc([C@H]2[C@@H](CO)N(C(=O)c3cnccn3)C23CN(C(=O)CC)C3)cc1	0	-1	5	0	1
O=C(COC(=O)c1ccc(Cl)nc1)Nc1ccc(N2CCCCC2)cc1	-1	-1	62*	0	0
O=C(O)c1cc(O)c2c(c1)C(=O)c1cccc(O)c1C2=O	-1	1	79*	-2	6
CCOC(=O)[C@@H]1[C@H]2COc3ccc(Br)cc3[C@@H]2N2C(=O)N(c3cccc(F)c3)C(=O)[C@@]12C	0	4	93*	nt	4
SMILES	FGF22 binding	F508del corr	DENV2 CPE	E-selectin induc	ERAP1 inh
CCSc1nnc(CNC(=O)c2ccccc2F)n1-c1ccccc1OC	43*	-2	6	nt	4
O=C(C[C@H]1CC[C@@H]2[C@H](COC[C@H](O)CN2C(=O)c2ccc(F)cc2)O1)Nc1nccs1	0	4	16	2	-1
COc1ccc2c3c([nH]c2c1)[C@H](CO)N(C(=O)Nc1c(C)noc1C)CC31CCN(CC2CC2)CC1	0	-1	42*	0	0
O=C(NNc1nc2c(F)cc(F)cc2s1)c1ccccc1	43*	-1	-3	nt	-2
CCc1noc(C)c1C(=O)NNC(=O)c1ccccc1	0	2	-5	0	3
COCC(=O)N1[C@@H](CO)[C@@H](c2ccccc2)C12CN(C(=O)c1cccc(F)c1)C2	0	2	29*	0	-3
CC(C)NC(=O)Nc1ccc2c(c1)C(=O)N([C@@H](C)CO)C[C@@H](C)[C@@H](CN(C)C)OCCCC[C@@H](C)O2	-1	-1	2	1	-3
CCOC(=O)[C@H]1[C@H]2COc3ccccc3[C@@H]2N2C(=O)[C@@H](CO)NC(=O)[C@@]12C	0	0	29*	0	3
CCOc1ccccc1NC(=O)c1c(NC(=O)CCC(=O)O)sc2c1CCCCC2	0	5	1	nt	4
N#Cc1ccc(-c2ccc(C3[C@@H]4CN(Cc5ccccc5F)C[C@H]3N4)cc2)cc1 (some centres not stated)	nt	-3	-2	0	0
COc1ccc2c3c([nH]c2c1)[C@@H](CO)N(C(=O)CN(C)C)CC31CN(C(=O)c2ccncc2)C1	0	3	2	0	-7
COc1cccc(-c2ccc([C@@H]3[C@H](CO)N4CCCCN(S(=O)(=O)c5cn(C)cn5)C[C@@H]34)cc2)c1	0	-3	27*	0	1
C[C@H]1CN([C@@H](C)CO)C(=O)c2cccc(NC(=O)C3CCCCC3)c2O[C@H]1CN(C)S(=O)(=O)c1ccc(F)cc1	0	-2	1	1	-1
O=C(NC[C@H]1N[C@H](CO)[C@H]1c1ccccc1)c1ccccc1F	-1	0	23*	0	-1
NC(=O)CC(NC(=O)Cc1cccc2ccccc12)c1ccc(N2CCC(N3CCCCC3)CC2)c([N+](=O)[O-])c1 (configuration not stated)	0	-4	23*	0	-1
CC(C)NC(=O)N(C)C[C@H]1OCCCC[C@H](C)Oc2ccc(NC(=O)Nc3ccc(C(F)(F)F)cc3)cc2C(=O)N([C@H](C)CO)C[C@H]1C	0	2	-4	nt	-2
C/C=C/c1cnc2c(c1)C(=O)N([C@H](C)CO)C[C@H](C)[C@H](CN(C)C(=O)NCCC)O2	0	-2	9	1	3
C[C@H]1CN([C@@H](C)CO)C(=O)c2cccc(NC(=O)c3ccc(-c4nccs4)cc3)c2O[C@@H]1CN(C)Cc1ccc(-c2ccccc2)cc1	0	0	75*	0	-1
C[C@@H]1CN([C@@H](C)CO)C(=O)c2cc(NC(=O)CCC(F)(F)F)ccc2O[C@@H](C)CCCCO[C@@H]1CN(C)C(=O)CCC(F)(F)F	0	-2	-7	nt	1
CC1CN(S(=O)(=O)c2cccc(C(=O)NCCc3ccc(S(N)(=O)=O)cc3)c2)CC(C)O1 (configuration not stated)	43*	1	-2	0	0
CCCCN1CCN=C1Nc1ccccc1	0	0	-7	0	-2
